Legend:
[1] = Volume of distribution at steady state in MRP2 knockout Sprague-Dawley rat at 1 mg/kg, iv by LC-MS/MS analysis; type: ADME, organism-based; set-up: dose 1 mg/kg, route intravenous; details: in vivo, read-out: Vdss
How it was run: (§1)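 Male Sprague-Dawley rats (knockout or wild type matched for age and weight), femoral artery and vein cannulated, at least 2 days recovery. Crossover design: IV bolus 1 mg/kg on day 0 (saline with 0.2 M equivalents HCl), oral gavage 10 mg/kg on day 3 (water with 0.2 M equivalents HCl). Arterial plasma sampled to 24 h (Mdr1a oral arm to 4 h). Analysed by LC-MS/MS and noncompartmental analysis.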

[2] = Half life in BCRP knockout Sprague-Dawley rat at 5 mg/kg, po by LC-MS/MS analysis; type: ADME, organism-based; set-up: dose 5 mg/kg, route oral; details: in vivo
How it was run: (§2)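 Male Sprague-Dawley rats (knockouts age- and weight-matched to wild type), femoral-artery and vein cannulated, recovered ≥2 days. IV/oral crossover: 1 mg/kg IV bolus on day 0, then after a 3-day washout 5 mg/kg oral gavage in 10 ml/kg 50% Cremophor EL in ethanol. Arterial plasma 0–24 h, protein-precipitated, LC-MS/MS (positive ion, 1–5000 ng/ml). Noncompartmental analysis; n=5–9.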

[3] = Clearance in MDR1A knockout Sprague-Dawley rat at 1 mg/kg, iv by LC-MS/MS analysis; details: in vivo
[4] = Drug excretion in bile duct-cannulated BCRP knockout Sprague-Dawley rat bile at 1 mg/kg, iv up to 24 hrs; type: ADME, organism-based; set-up: dose 1 mg/kg, route intravenous; details: read-out: Drug excretion
How it was run: (§3)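 Male Sprague-Dawley rats with bile-duct and femoral cannulation, housed in metabolism cages. Given an IV bolus of 1 mg/kg in 2 ml/kg 50% Cremophor EL in ethanol. Urine, bile and feces collected in toto 0–24 h, with cage wash at 24 h. Amounts quantified by LC-MS/MS and expressed as % of dose; n=6–12.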

[5] = Half life in MDR1A knockout Sprague-Dawley rat at 5 mg/kg, po by LC-MS/MS analysis; type: ADME, organism-based; set-up: dose 5 mg/kg, route oral; details: in vivo; how it was run: as §2
[6] = Drug excretion in bile duct-cannulated wild-type Sprague-Dawley rat feces at 1 mg/kg, iv up to 24 hrs; type: ADME, organism-based; set-up: dose 1 mg/kg, route intravenous; details: faeces, read-out: Drug excretion; how it was run: as §3
[7] = Volume of distribution at steady state in BCRP knockout Sprague-Dawley rat at 1 mg/kg, iv by LC-MS/MS analysis; type: ADME, organism-based; set-up: dose 1 mg/kg, route intravenous; details: in vivo, read-out: Vdss; how it was run: as §1
Brain = assay: Drug uptake in BCRP knockout Sprague-Dawley rat brain at 1 mg/kg, iv; type: ADME, organism-based; set-up: dose 1 mg/kg, route intravenous; details: in vivo
[8] = Oral bioavailability in MDR1A knockout Sprague-Dawley rat at 5 mg/kg by LC-MS/MS analysis; type: ADME, organism-based; details: in vivo
[9] = Volume of distribution at steady state in MDR1A knockout Sprague-Dawley rat at 1 mg/kg, iv by LC-MS/MS analysis; type: ADME, organism-based; set-up: dose 1 mg/kg, route intravenous; details: in vivo, read-out: Vdss; how it was run: as §1
[10] = Half life in BCRP knockout Sprague-Dawley rat at 1 mg/kg, iv by LC-MS/MS analysis; type: ADME, organism-based; set-up: dose 1 mg/kg, route intravenous; details: in vivo; how it was run: as §1
[11] = Drug excretion in bile duct-cannulated MRP2 knockout Sprague-Dawley rat bile at 1 mg/kg, iv up to 24 hrs; type: ADME, organism-based; set-up: dose 1 mg/kg, route intravenous; details: read-out: Drug excretion; how it was run: as §3
[12] = AUC (infinity) in MRP2 knockout Sprague-Dawley rat at 5 mg/kg, po by LC-MS/MS analysis; type: ADME, organism-based; set-up: time infinity, dose 5 mg/kg, route oral; details: plasma; how it was run: as §2
Liver = assay: Drug uptake in MDR1A knockout Sprague-Dawley rat liver at 1 mg/kg, iv; type: ADME, organism-based; set-up: dose 1 mg/kg, route intravenous; details: in vivo
Rattus norvegicus = assay: AUC (infinity) in MRP2 knockout Sprague-Dawley rat at 1 mg/kg, iv by LC-MS/MS analysis; type: ADME, organism-based, Plasma; set-up: time infinity, dose 1 mg/kg, route intravenous; details: in vivo
[13] = Half life in wild-type Sprague-Dawley rat at 5 mg/kg, po by LC-MS/MS analysis; type: ADME, organism-based; set-up: dose 5 mg/kg, route oral; details: in vivo; how it was run: as §2
[14] = Drug excretion in bile duct-cannulated MRP2 knockout Sprague-Dawley rat urine at 1 mg/kg, iv up to 24 hrs; type: ADME, organism-based; set-up: dose 1 mg/kg, route intravenous; details: read-out: Drug excretion; how it was run: as §3
[15] = Drug excretion in bile duct-cannulated MDR1A knockout Sprague-Dawley rat urine at 1 mg/kg, iv up to 24 hrs; type: ADME, organism-based; set-up: dose 1 mg/kg, route intravenous; details: read-out: Drug excretion
How it was run: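 Male Sprague-Dawley Mdr1a knockout rats with bile duct and femoral cannulas, housed in metabolism cages. […] Urine, bile and feces were collected in total over 0–24 h, and cage wash was taken at 24 h.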

[16] = AUC (infinity) in wild-type Sprague-Dawley rat at 5 mg/kg, po by LC-MS/MS analysis; type: ADME, organism-based; set-up: time infinity, dose 5 mg/kg, route oral; details: plasma; how it was run: as §2
[17] = Oral bioavailability in wild-type Sprague-Dawley rat at 5 mg/kg by LC-MS/MS analysis; type: ADME, organism-based; details: in vivo; how it was run: as §2
Kidney = assay: Drug uptake in MDR1A knockout Sprague-Dawley rat kidney at 1 mg/kg, iv; type: ADME, organism-based; set-up: dose 1 mg/kg, route intravenous; details: in vivo
[18] = Tmax in wild-type Sprague-Dawley rat at 5 mg/kg, po by LC-MS/MS analysis; type: ADME, organism-based; set-up: dose 5 mg/kg, route oral; details: in vivo; how it was run: as §2
[19] = Tmax in MRP2 knockout Sprague-Dawley rat at 5 mg/kg, po by LC-MS/MS analysis; type: ADME, organism-based; set-up: dose 5 mg/kg, route oral; details: in vivo; how it was run: as §2
[20] = Half life in wild-type Sprague-Dawley rat at 1 mg/kg, iv by LC-MS/MS analysis; type: ADME, organism-based; set-up: dose 1 mg/kg, route intravenous; details: in vivo; how it was run: as §1
[21] = Drug excretion in bile duct-cannulated wild-type Sprague-Dawley rat urine at 1 mg/kg, iv up to 24 hrs; type: ADME, organism-based; set-up: dose 1 mg/kg, route intravenous; details: read-out: Drug excretion; how it was run: as §3
[22] = Drug excretion in bile duct-cannulated MRP2 knockout Sprague-Dawley rat feces at 1 mg/kg, iv up to 24 hrs; type: ADME, organism-based; set-up: dose 1 mg/kg, route intravenous; details: faeces, read-out: Drug excretion; how it was run: as §3
[23] = Volume of distribution at steady state in wild-type Sprague-Dawley rat at 1 mg/kg, iv by LC-MS/MS analysis; type: ADME, organism-based; set-up: dose 1 mg/kg, route intravenous; details: in vivo, read-out: Vdss; how it was run: as §1

Work on `CC(=O)O[C@H]1C(=O)[C@@]2(C)[C@H]([C@H](OC(=O)c3ccccc3)[C@]3(O)C[C@H](OC(=O)[C@H](O)[C@@H](NC(=O)c4ccccc4)c4ccccc4)C(C)=C1C3(C)C)[C@]1(OC(C)=O)CO[C@@H]1C[C@@H]2O` [PACLITAXEL] yielded a Vd [1] of 28.6 L/kg, a half-life [2] of 5.3 h and a clearance [3] of 66.7 mL/min/kg. The dose excreted at 24 h [4] was 0.1%, the half-life [5] was 10 h and the dose excreted at 24 h [6] was 2.3%. For the same compound, the Vd [7] was 29.1 L/kg, the Drug uptake (Brain) was “Active” and the bioavailability [8] was 47%. The Vd [9] was 38.1 L/kg, the half-life [10] was 6.4 h and the dose excreted at 24 h [11] was 0.2%. The AUC(0-inf) [12] was 622 ng·h/mL, the Drug uptake (Liver) was “Active” and the AUC (Rattus norvegicus) was 375 ng·h/mL. The half-life [13] was 4.4 h, the dose excreted at 24 h [14] was 4.5% and the dose excreted at 24 h [15] was 0.14%. For the same compound, the AUC(0-inf) [16] was 88 ng·h/mL, the bioavailability [17] was 12% and the Drug uptake (Kidney) was “Active”. It also gave a Tmax [18] of 0.8 h, a Tmax [19] of 0.9 h and a half-life [20] of 7.2 h. For the same compound, the dose excreted at 24 h [21] was 3.1%, the dose excreted at 24 h [22] was 2.8% and the Vd [23] was 30.3 L/kg.
